Series [1] is described as follows: WHO-TDR: Cytotoxicity. The format is toxicity, cell-based. To be noted: human, MRC5 cells.
The subject of a further series is Plasmodium falciparum K1. As to the kind of experiment: WHO-TDR: Malaria. Conditions: Erythrocyte. The class given is functional, organism-based, Homo sapiens. In outline:
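A diverse library of 10,000 compounds from Life Chemicals, filtered for drug-likeness and reactive groups, was screened against the intra-erythrocytic Plasmodium falciparum K1 strain in human red blood cells. Previously published standard procedures were followed, with a reference drug as positive control. Antiplasmodial potency is given as IC50.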

For another series, the system named is Trypanosoma cruzi. As to the kind of experiment: WHO-TDR: Chagas disease. The format is functional, organism-based, Homo sapiens. To be noted: MRC5. In outline: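 A diverse library of 10,000 compounds from Life Chemicals, filtered for drug-likeness and reactive groups, was screened against intracellular amastigotes of Trypanosoma cruzi Tulahuen CL2 beta-galactosidase strain. The parasites were grown in MRC-5SV2 human lung fibroblast host cells, and a reference drug served as positive control under previously published standard procedures. Antiparasitic potency is given as IC50.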

The test system of series [2] is Trypanosoma brucei brucei. Nature of the series: WHO-TDR: Human African Trypanosomiasis (HAT). The class given is functional, organism-based. Conditions: Squib-427. In outline: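 A diverse library of 10,000 compounds from Life Chemicals, filtered for drug-likeness and reactive groups, was screened against bloodstream forms of Trypanosoma brucei Squib 427 strain in a whole-organism assay. Previously published standard procedures were followed, with reference drugs serving as positive controls. Antiparasitic potency is given as IC50.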

For a further series, the system named is Leishmania infantum. Nature of the series: WHO-TDR: Leishmaniasis. The format is functional, organism-based, Mus musculus. To be noted: Macrophage. Summed up:
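A diverse library of 10,000 compounds from Life Chemicals, filtered for drug-likeness and reactive groups, was screened against whole organisms. The targets were intracellular amastigotes of Leishmania infantum MHOM/MA(BE)/67 growing in murine peritoneal macrophages. Previously published standard procedures were followed, with a reference drug as positive control. Antiparasitic potency is given as IC50.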

A further series concerns Schistosoma mansoni. As to the kind of experiment: WHO-TDR: Schistosomiasis. The format is functional. Details: concentration or dose not given beside the values. Summed up:
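Percent inhibition and IC50 describe activity against whole Schistosoma mansoni worms of the Puerto Rican strain, tested as larvae and/or adults. The compounds screened were a diverse set of 10,000 from Life Chemicals, filtered for drug-likeness and reactive groups. Testing followed previously published standard procedures, with a reference drug as positive control.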

A further series relates to Onchocerca ochengi. As to the kind of experiment: WHO-TDR: Onchocerciasis. The format is functional. On the set-up: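 at 12.5 µM on microfilariae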. Summed up: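 Percent inhibition and IC50 describe activity against microfilariae of Onchocerca ochengi or Onchocerca lienalis, used as animal-pathogen substitutes for the human parasite. The compounds tested made up a 10,000-member diverse library from Life Chemicals.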

For a further series, the system named is Brugia malayi. Nature of the series: WHO-TDR: Lymphatic Filariasis. The class given is functional. On the set-up: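 tested at 10 µM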. Summed up:
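The screening set was a 10,000-compound diverse library from Life Chemicals, filtered for drug-likeness and for reactive groups. It was run against Brugia malayi microfilariae as whole organisms, using previously published standard procedures. Reference drugs acted as positive controls, and activity is reported both as percent inhibition and as IC50.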

The IC50 is the concentration that gives 50% inhibition. A word on the % Inhibition: it is the relative decrease from the control value, in per cent.

≈ marks a conversion by molar mass, not a printed value. Bounds are passed on as bounds.

As to `Cc1ccccc1OCC(=O)NCCS(=O)(=O)N1CCN(Cc2ccccc2)CC1`, the IC50 (in series [1]; in the series with Plasmodium falciparum K1; in the series on Trypanosoma cruzi; in series [2]; with Leishmania infantum) was more than 14 µg/mL in each case. In addition, the “% Inhibition” value is listed as 83.3% with Schistosoma mansoni, 100% in the series with Onchocerca ochengi and 20% in the series on Brugia malayi.

For `COc1ccc(Cl)c2sc(N(CCCn3ccnc3)C(=O)c3cccc(F)c3)nc12`, the IC50 in series [1] was 4.08 µg/mL (≈ 9.16 µM); in the series on Plasmodium falciparum K1, 3.63 µg/mL (≈ 8.15 µM); in the series with Trypanosoma cruzi it was 3.68 µg/mL (≈ 8.27 µM); in series [2], 4.67 µg/mL (≈ 10.5 µM); with Leishmania infantum, more than 14.4 µg/mL. The “% Inhibition” value with Schistosoma mansoni was 0%; with Onchocerca ochengi, 100%; in the series on Brugia malayi, 0%.

Turning to `COc1ccc(C)c2sc(N(CCCn3ccnc3)C(=O)Cc3ccccc3)nc12`, the IC50 in series [1] was 4.07 µg/mL (≈ 9.68 µM); with Plasmodium falciparum K1, 0.615 µg/mL (≈ 1.46 µM); in the series with Trypanosoma cruzi, 0.644 µg/mL (≈ 1.53 µM); in series [2] it was 3.3 µg/mL (≈ 7.85 µM); in the series on Leishmania infantum, more than 13.7 µg/mL. Further, the figures for the “% Inhibition” value in the series on Schistosoma mansoni, in the series on Onchocerca ochengi and in the series with Brugia malayi were 0%, 100% and 0%, respectively.

Consider `Cc1cc(-c2nnc(NC(=O)c3nc4ccccc4s3)o2)nn1C`, for which the half-maximal inhibitory concentration (IC50) in series [1] is more than 10.2 µg/mL; with Plasmodium falciparum K1, more than 10.2 µg/mL; in the series on Trypanosoma cruzi, 3.72 µg/mL (≈ 10.9 µM); in series [2], more than 10.2 µg/mL; with Leishmania infantum it was more than 10.2 µg/mL. The results for the “% Inhibition” value in the series on Schistosoma mansoni, in the series with Onchocerca ochengi and in the series with Brugia malayi were 0%, 100% and 33.33%, respectively.

Regarding `C/C=C/Cn1c(=O)c2c(nc3n(C(C)c4ccccc4)c(C)cn23)n(C)c1=O` (configuration not stated), the IC50 in series [1] was more than 11.3 µg/mL; in the series with Plasmodium falciparum K1, 6.29 µg/mL (≈ 16.7 µM); in the series on Trypanosoma cruzi, 3.82 µg/mL (≈ 10.1 µM); in series [2], 0.099 µg/mL (≈ 0.262 µM); in the series on Leishmania infantum, more than 11.3 µg/mL. In addition, the “% Inhibition” value is 0% in the series on Schistosoma mansoni, 0% in the series on Onchocerca ochengi and 20% in the series on Brugia malayi.

On to `CCSc1nc(-c2ccccc2)c(NC(C)=O)s1`, for which the IC50 was more than 8.35 µg/mL in series [1]; more than 8.35 µg/mL with Plasmodium falciparum K1; more than 8.35 µg/mL with Trypanosoma cruzi; more than 8.35 µg/mL in series [2]; 0.27 µg/mL (≈ 0.97 µM) in the series on Leishmania infantum. For the same compound, the “% Inhibition” value in the series with Schistosoma mansoni, in the series on Onchocerca ochengi and in the series with Brugia malayi was 0% each time.

With `Cc1ccc(-n2ccnc2N2CCN(C(=O)/C=C\c3ccccc3)CC2)cc1`, the IC50 was more than 12.3 µg/mL in series [1]; 6.82 µg/mL (≈ 18.3 µM) in the series with Plasmodium falciparum K1; 3.88 µg/mL (≈ 10.4 µM) with Trypanosoma cruzi; 4.07 µg/mL (≈ 10.9 µM) in series [2]; more than 12.3 µg/mL in the series on Leishmania infantum. Besides, the “% Inhibition” value in the series with Schistosoma mansoni is reported as 25%; in the series on Onchocerca ochengi, 100%; with Brugia malayi, 0%.

Consider `O=C(CCCn1nc(-c2ccc(F)cc2)ccc1=O)Nc1ccc(C(F)(F)F)cc1`, for which the IC50 (in series [1]; in the series with Plasmodium falciparum K1; in the series with Trypanosoma cruzi; in series [2]; in the series on Leishmania infantum) was more than 12.6 µg/mL throughout. For the same compound, the “% Inhibition” value in the series on Schistosoma mansoni turned out to be 0%; in the series with Onchocerca ochengi, 100%; with Brugia malayi, 0%.

`Cc1ccc(Cn2c(CO)cnc2SCC(=O)Nc2cccc3ccccc23)cc1`: the IC50 (in series [1]; with Plasmodium falciparum K1; with Trypanosoma cruzi; in series [2]; in the series on Leishmania infantum) was more than 12.5 µg/mL each time. Further, the “% Inhibition” value is listed as 0% in the series on Schistosoma mansoni, 100% in the series with Onchocerca ochengi and 25% with Brugia malayi.

For `CCc1ccc(NC(=O)N2CCN(c3ccc(Nc4cc(C)ccn4)nn3)CC2)cc1`, the IC50 is more than 12.5 µg/mL in series [1]; 8.24 µg/mL (≈ 19.7 µM) with Plasmodium falciparum K1; more than 12.5 µg/mL with Trypanosoma cruzi; more than 12.5 µg/mL in series [2]; more than 12.5 µg/mL in the series with Leishmania infantum. The “% Inhibition” value with Schistosoma mansoni came out at 0%; with Onchocerca ochengi it was 100%; in the series with Brugia malayi, 50%.

Turning to `O=C(c1ccc(Cl)cc1Cl)N1CCN(c2ccc(Nc3cccnc3)nn2)CC1`, the IC50 in series [1] is more than 12.9 µg/mL; in the series on Plasmodium falciparum K1, 7.24 µg/mL (≈ 16.9 µM); in the series on Trypanosoma cruzi, 3.7 µg/mL (≈ 8.63 µM); in series [2] it was more than 12.9 µg/mL; in the series on Leishmania infantum, more than 12.9 µg/mL. The “% Inhibition” value was 0% in the series on Schistosoma mansoni, 100% in the series on Onchocerca ochengi and 0% with Brugia malayi.

For the compound `Cn1nccc1C(=O)Nc1sc(-c2ccccc2)cc1C(N)=O`, the IC50 is 8.31 µg/mL (≈ 25.4 µM) in series [1]; more than 9.79 µg/mL in the series on Plasmodium falciparum K1; 6.26 µg/mL (≈ 19.2 µM) in the series with Trypanosoma cruzi; 3.17 µg/mL (≈ 9.71 µM) in series [2]; 3.17 µg/mL (≈ 9.71 µM) with Leishmania infantum. Moreover, the results for the “% Inhibition” value in the series with Schistosoma mansoni, with Onchocerca ochengi and with Brugia malayi were 100%, 0% and 0%, respectively.

With `O=C(Nc1nc(-c2ccccn2)cs1)C1CCN(S(=O)(=O)c2ccc(Cl)cc2)CC1`, the IC50 is more than 13.9 µg/mL in series [1]; 12.7 µg/mL (≈ 27.5 µM) in the series on Plasmodium falciparum K1; 4.3 µg/mL (≈ 9.28 µM) in the series on Trypanosoma cruzi; 4.13 µg/mL (≈ 8.93 µM) in series [2]; more than 13.9 µg/mL with Leishmania infantum. Further, the “% Inhibition” value came to 0% in the series on Schistosoma mansoni, 100% in the series with Onchocerca ochengi and 0% in the series on Brugia malayi.

For `Cn1ccnc1N1CCN(CC(=O)Nc2ccc(OC(F)(F)F)cc2)CC1`, the IC50 in series [1] is more than 11.5 µg/mL; in the series with Plasmodium falciparum K1 it was more than 11.5 µg/mL; in the series on Trypanosoma cruzi it was more than 11.5 µg/mL; in series [2] it was 5.13 µg/mL (≈ 13.4 µM); in the series with Leishmania infantum, 0.372 µg/mL (≈ 0.97 µM). Moreover, the “% Inhibition” value with Schistosoma mansoni turned out to be 0%; in the series with Onchocerca ochengi, 50%; with Brugia malayi it was 0%.

With `O=C(NCCc1ccc(Cl)cc1)c1csc(NS(=O)(=O)c2ccccc2)n1`, the IC50 (in series [1]; in the series with Plasmodium falciparum K1; with Trypanosoma cruzi; in series [2]; in the series on Leishmania infantum) was more than 12.7 µg/mL in each case. The entries for the “% Inhibition” value with Schistosoma mansoni, in the series with Onchocerca ochengi and with Brugia malayi were 0%, 100% and 20%, respectively.

Regarding `Cc1ccc(NC(=O)CN2CCN(c3nccn3-c3ccccc3F)CC2)cc1`, the 50% inhibitory concentration (IC50) is more than 11.8 µg/mL in series [1]; 6.19 µg/mL (≈ 15.7 µM) in the series with Plasmodium falciparum K1; 11.2 µg/mL (≈ 28.6 µM) in the series with Trypanosoma cruzi; 5.48 µg/mL (≈ 13.9 µM) in series [2]; more than 11.8 µg/mL in the series on Leishmania infantum. The “% Inhibition” value in the series on Schistosoma mansoni was found to be 0%; with Onchocerca ochengi, 100%; with Brugia malayi, 0%.

For the compound `Cc1ccc(S(=O)(=O)N2CCN(c3ccc(Nc4cccnc4)nn3)CC2)c(C)c1`, the IC50 in series [1] is 0.804 µg/mL (≈ 1.89 µM); in the series with Plasmodium falciparum K1, 0.716 µg/mL (≈ 1.69 µM); in the series with Trypanosoma cruzi, 3.91 µg/mL (≈ 9.21 µM); in series [2], more than 12.7 µg/mL; in the series on Leishmania infantum it was more than 12.7 µg/mL. Moreover, the “% Inhibition” value in the series on Schistosoma mansoni is on record as 0%; in the series on Onchocerca ochengi it was 100%; in the series on Brugia malayi it was 0%.

Turning to `Cc1ccc(C(=O)Nc2nnc(Cc3cccs3)o2)cc1C`, the IC50 in series [1] was more than 9.4 µg/mL; with Plasmodium falciparum K1, more than 9.4 µg/mL; with Trypanosoma cruzi, 3.01 µg/mL (≈ 9.61 µM); in series [2], 0.383 µg/mL (≈ 1.22 µM); in the series with Leishmania infantum, more than 9.4 µg/mL. In addition, the figures for the “% Inhibition” value with Schistosoma mansoni, in the series with Onchocerca ochengi and with Brugia malayi were 25%, 0% and 50%, respectively.

As to `O=C1C=CC(=O)N1c1ccccc1F`, the IC50 in series [1] was 1.81 µg/mL (≈ 9.48 µM); in the series with Plasmodium falciparum K1, more than 5.73 µg/mL; with Trypanosoma cruzi, 3.28 µg/mL (≈ 17.2 µM); in series [2] it was more than 5.73 µg/mL; in the series with Leishmania infantum, more than 5.73 µg/mL. Besides, the “% Inhibition” value came to 0% with Schistosoma mansoni, 100% in the series on Onchocerca ochengi and 20% with Brugia malayi.

For the origin of these results see ChEMBL document CHEMBL2093137, “WHO-TDR NTD Screening”.
